Measured values published in ChEMBL document CHEMBL3244156, “Analgesic and tranquilizing activity of 5,8-disubstituted 1-tetralone Mannich bases” (1977).
Activity calls are given as the source filed them. The calls are words filed in the database; no cut-off is given here.

Tests used:
[1] = test system: Mus musculus; test: Analgesic activity in mouse assessed as tail-flick latency period at 100 mg/kg, ip after 2 hrs by tail flick test; format: functional; conditions: route intraperitoneal
[2] = test system: Mus musculus; test: Analgesic activity in mouse at 100 mg/kg, ip after 2 hrs by hot plate assay; format: functional; conditions: route intraperitoneal
Summary of the method: (§1)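 Mice dropped into a glass cylinder on an aluminum plate held at 57 °C. Timed from foot contact to first hind-foot flick, with a 10-s limit. Observed 0.5 and 2 h after treatment. Value is % of mice failing to react within the limit. At least ten mice per dose.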

[3] = test system: Rattus norvegicus; test: Analgesic activity in rat assessed as median foot shock required to elicit flinch-jump at 32 mg/kg, ip after 2 hrs; format: functional; conditions: route intraperitoneal
Summary of the method: (§2)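 Series given just before and 0.5 and 2 h after ip dosing. Flinch, squeak and jump were scored. Value is the median shock (mA) that elicits a jump. At least five rats per dose.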

[4] = test system: Rattus norvegicus; test: Analgesic activity in rat assessed as median foot shock required to elicit flinch-jump at 10 mg/kg, ip after 2 hrs; format: functional; conditions: route intraperitoneal; summary of the method: as §2
[5] = test system: Rattus norvegicus; test: Neuroleptic activity in ip dosed rat assessed as drug required for blocking discriminated jump-out avoidance behavior in after 1 hr; format: functional
Summary of the method: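 Rats trained in discriminated jump-out avoidance and tested 1 h after dosing. Value is an estimated ED50 for blocking avoidance.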

[6] = test system: Mus musculus; test: Neuroleptic activity in ip dosed mouse assessed as inhibition of amphetamine-induced mortality; format: functional
Summary of the method: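 Aggregated mice in groups of ten given amphetamine. Value is an ED50 estimate for blocking lethality, bracketed between a dose where <5/10 died and a dose where >5/10 died.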

[7] = test system: Canis familiaris; test: Analgesic activity in dog assessed as rippling of skin at 10 mg/kg, po after 2 hrs by radiant heat assay; format: functional, Canis lupus familiaris
Summary of the method: (§3)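 Dogs held in a harness with a shaved mid-back patch placed under a concealed radiant heat source. Endpoint is the latency from heat onset to skin "rippling". Baseline latency measured in each dog, then retested at 0.5 and 2 h after dosing. Result expressed as % of control.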

[8] = test system: Canis familiaris; test: Analgesic activity in dog assessed as rippling of skin at 5 mg/kg, po after 2 hrs by radiant heat assay; format: functional, Canis lupus familiaris; summary of the method: as §3
[9] = test system: Rattus norvegicus; test: Analgesic activity in rat assessed as median foot shock required to elicit flinch-jump at 17.8 mg/kg, po after 2 hrs; format: functional
[10] = test system: Mus musculus; test: Analgesic activity in mouse at 32 mg/kg, ip after 2 hrs by hot plate assay; format: functional; conditions: route intraperitoneal; summary of the method: as §1
[11] = test system: Mus musculus; test: Analgesic activity in mouse assessed as tail-flick latency period at 32 mg/kg, ip after 2 hrs by tail flick test; format: functional; conditions: route intraperitoneal
[12] = species: Rattus norvegicus; test: Induction of cross-tolerance development in rat assessed as median foot shock required to elicit flinch-jump in presence of morphine; format: functional, organism-based
[13] = test system: Rattus norvegicus; test: Analgesic activity in ip dosed rat assessed as median foot shock required to elicit flinch-jump in presence of naloxone; format: functional, organism-based
[14] = species: Rattus norvegicus; test: Induction of tolerance development in rat assessed as median foot shock required to elicit flinch-jump; format: functional, organism-based

COc1ccc(F)c2c1CCC(CN(C)C)C2=O.Cl (stereo unspecified) was tested. Which Activity [1] did it give?
The Activity was 0%.

And the Activity [2]?
The Activity was 50%.

What about the Activity [3] of the same molecule?
The Activity was 0.6 mA.

What does the source list for COc1ccc(Cl)c2c1CC(CN(C)C)C2=O.Cl (stereo unspecified)?
Activity [1]: 30%; Activity [2]: 20%; Activity [3]: 0.6 mA

What does the source list for COc1ccc(Cl)c2c1CCC(C(C)N1CCOCC1)C2=O.Cl (stereo unspecified)?
Activity [1]: 0%; Activity [2]: 0%; Activity [3]: 0.6 mA

Which results are given for COc1ccc(Cl)c2c1CCC(CN1CCC(c3ccccc3)CC1)C2=O.Cl (stereo unspecified)?
Activity [4]: 2.2 mA; Activity [1]: 10%; Activity [2]: 20%; Activity [3]: >2.2 mA

For COc1ccc(Cl)c2c1CCC(C(c1ccccc1)N1CCCCC1)C2=O.Cl (stereo unspecified), which Activity [1] is on record?
The Activity was 0%.

What about the Activity [2] of the same molecule?
The Activity was 30%.

What about the Activity [3] of the same molecule?
Its Activity is 0.6 mA.

How did the Activity [1] turn out when COc1ccc(Cl)c2c1CC(CN1CCCCC1)C2=O.Cl (stereo unspecified) was run?
Its Activity is 0%.

And the Activity [2]?
Its Activity is 0%.

What about the Activity [3] of the same molecule?
Its Activity is 0.6 mA.

For COc1ccc(Cl)c2c1CCC(CN1CCCCCC1)C2=O.Cl (stereo unspecified), which Activity [1] is on record?
The Activity was 0%.

And the Activity [2]?
The Activity was 0%.

And the Activity [3]?
The Activity was 1.2 mA.

For Cl.O=C1c2ccccc2CCC1CN1CCCC1 (stereo unspecified), which ED50 [5] is on record?
The ED50 was > 10 mg/kg.

What about the Activity [1] of the same molecule?
Its Activity is 10%.

What about the Activity [2] of the same molecule?
The Activity was 0%.

And the ED50 [6]?
The ED50 was 32 mg/kg.

What about the Activity [7] of the same molecule?
Its Activity is 100%.

What about the Activity [3] of the same molecule?
Its Activity is 1.2 mA.

For CCC(=O)O[C@](Cc1ccccc1)(c1ccccc1)[C@H](C)CN(C)C [PROPOXYPHENE], which Activity [1] is on record?
The Activity was 70%.

And the Activity [2]?
The Activity was 30%.

And the Activity [8]?
The Activity was 100%.

What about the Activity [9] of the same molecule?
Its Activity is 1.2%.

COc1ccc(OC)c2c1CCC(CN1CCCCC1)C2=O.Cl (stereo unspecified) was tested. Which Activity [1] did it give?
The Activity was 22%.

What about the Activity [2] of the same molecule?
The Activity was 0%.

What about the Activity [3] of the same molecule?
Its Activity is 2.2 mA.

Which results are given for CN1CCN(CC/C=C2/c3ccccc3Sc3ccc(S(=O)(=O)N(C)C)cc32)CC1 [THIOTHIXENE]?
ED50 [5]: 3.2 mg/kg; ED50 [6]: 0.32 mg/kg

What does the source list for CCNCC1CCc2c(OC)ccc(Cl)c2C1=O.Cl (stereo unspecified)?
Activity [10]: 40%; Activity [4]: 2.2 mA; Activity [11]: 0%; Activity [3]: >2.2 mA

With COc1ccc(Cl)c2c1CCC(CN1CCC(O)(c3ccccc3)CC1)C2=O.Cl (stereo unspecified) as the molecule, how does the Activity [4] read?
The Activity was 1.2 mA.

And the Activity [1]?
The Activity was 0%.

What about the Activity [2] of the same molecule?
The Activity was 60%.

And the Activity [3]?
The Activity was >2.2 mA.

COc1ccc(C)c2c1CCC(CN(C)C)C2=O.Cl (stereo unspecified) was tested. Which Activity [3] did it give?
The Activity was 0.6 mA.

How did the Activity [10] turn out when COc1ccc(C)c2c1CCC(CN1CCCCC1)C2=O.Cl (stereo unspecified) was run?
The Activity was 40%.

What about the Activity [4] of the same molecule?
Its Activity is 2.2 mA.

What about the Activity [11] of the same molecule?
The Activity was 30%.

What about the Activity [3] of the same molecule?
The Activity was >2.2 mA.

With COc1ccc(Cl)c2c1CCC(C)(CN1CCCCC1)C2=O.Cl (stereo unspecified) as the molecule, how does the Activity [3] read?
The Activity was 0.6 mA.

What does the source list for CCOC1(c2ccccc2)CCN(CC2CCc3c(OC)ccc(Cl)c3C2=O)CC1.Cl (stereo unspecified)?
Activity [1]: 0%; Activity [2]: 0%; Activity [3]: 1.2 mA

For COc1ccc(OC)c2c1CCC(CN1CCCC1)C2=O.Cl (stereo unspecified), which Activity [1] is on record?
Its Activity is 0%.

What about the Activity [2] of the same molecule?
Its Activity is 0%.

What about the Activity [3] of the same molecule?
The Activity was 1.2 mA.

How did the Activity [10] turn out when C=CCNCC1CCc2c(OC)ccc(Cl)c2C1=O.Cl (stereo unspecified) was run?
Its Activity is 0%.

And the Activity [4]?
Its Activity is 2.2 mA.

What about the Activity [11] of the same molecule?
Its Activity is 0%.

And the Activity [3]?
Its Activity is >2.2 mA.

Which results are given for COc1ccc(Cl)c2c1CCC(CN1CCOCC1)C2=O.O=C(O)/C=C\C(=O)O (stereo unspecified)?
ED50 [5]: 0.32 mg/kg; Activity [1]: 20%; Activity [2]: 0%; ED50 [6]: 32 mg/kg; Activity [7]: 140%; Activity [3]: 2.2 mA

What does the source list for Cl.O=C1c2ccccc2CCC1CN1CCOCC1 (stereo unspecified)?
ED50 [5]: > 10 mg/kg; Activity [1]: 20%; Activity [2]: 10%; ED50 [6]: 32 mg/kg; Activity [7]: 90%; Activity [3]: 0.6 mA

For CN(C)CCCN1c2ccccc2Sc2ccc(Cl)cc21 [CHLORPROMAZINE], which ED50 [5] is on record?
Its ED50 is 3.2 mg/kg.

What about the ED50 [6] of the same molecule?
Its ED50 is 1 mg/kg.

What does the source list for CN(C)CC1CCc2ccccc2C1=O.Cl (stereo unspecified)?
ED50 [5]: > 10 mg/kg; Activity [1]: 0%; Activity [2]: 10%; ED50 [6]: 32 mg/kg; Activity [7]: 70%; Activity [3]: 1.2 mA

For CCOC(=O)N1CCN(CC2CCc3c(OC)ccc(Cl)c3C2=O)CC1.O=C(O)/C=C\C(=O)O (stereo unspecified), which Activity [1] is on record?
Its Activity is 0%.

And the Activity [2]?
The Activity was 0%.

And the Activity [3]?
The Activity was 0.6 mA.

For COc1ccc(Cl)c2c1CCC(CN1CCCC1)C2=O.Cl (stereo unspecified), which ED50 [5] is on record?
The ED50 was > 178 mg/kg.

And the Activity [12]?
The Activity was “inactive”.

What about the Activity [4] of the same molecule?
The Activity was 1.2 mA.

What about the Activity [1] of the same molecule?
The Activity was 0%.

What about the Activity [13] of the same molecule?
The Activity was “Active”.

And the Activity [2]?
The Activity was 30%.

And the ED50 [6]?
The ED50 was 10 mg/kg.

And the Activity [7]?
The Activity was 160%.

And the Activity [14]?
The Activity was “inactive”.

What about the Activity [3] of the same molecule?
The Activity was >2.2 mA.

COc1ccc(Cl)c2c1CCC(CN(C)C)C2=O.Cl (stereo unspecified) was tested. Which ED50 [5] did it give?
The ED50 was > 178 mg/kg.

What about the Activity [1] of the same molecule?
The Activity was 10%.

What about the Activity [2] of the same molecule?
Its Activity is 0%.

What about the ED50 [6] of the same molecule?
The ED50 was 32 mg/kg.

And the Activity [7]?
Its Activity is 130%.

And the Activity [3]?
The Activity was 2.2 mA.

For COc1ccc(Cl)c2c1CCC(C)(CN1CCOCC1)C2=O.Cl (stereo unspecified), which Activity [3] is on record?
Its Activity is 0.6 mA.
